Results published in ChEMBL document CHEMBL1275451, “In vitro susceptibilities of invasive isolates of Candida species: rapid increase in rates of fluconazole susceptible-dose dependent Candida glabrata isolates” (2008).
Converted amounts (≈) assume the structure as drawn. *1 amine or outer side, *2 acyl side, *3 side chain or, on linkers, in order; H or OH if unused. Where a SMILES comes first, the peptide text is derived from it. Bridges are numbered along the chain shown (N, C = ends). [ ]: non-standard residue; d: D form. The star is where a group is joined. pTerphenylCO(4''-OnC5H11) = CCCCCOc1ccc(-c2ccc(-c3ccc(C(=O)*)cc3)cc2)cc1; Orn(4R-OH,5R-OH) = O=C([C@H](C[C@@H](O)[C@@H](O)N[*:3])N[*:1])[*:2]; hTyr(3S-OH,4S-OH) = N[C@H](C(=O)O)[C@H](O)[C@@H](O)c1ccc(O)cc1; Pro(3S-OH,4S-Me) = C[C@H]1CN[C@H](C(=O)O)[C@H]1O; Hyp = O=C(O)[C@@H]1C[C@@H](O)CN1

Tests used:
Format in all cases: functional
Candida albicans [1] = assay: Antifungal activity against Candida albicans assessed as susceptible isolates after 48 hrs by CLSI method
Outline: (§1)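 Broth microdilution MICs were run on invasive clinical Candida isolates under CLSI M27-A2, with incubation at 35°C for 48 h before reading. Control strains were C. parapsilosis ATCC 22019 and C. krusei ATCC 6258. MICs were interpreted under the same guideline to place isolates as susceptible, susceptible-dose dependent or resistant, reported as percentage of isolates per category, with MIC range, MIC50 and MIC90.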

Candida tropicalis [2] = assay: Antifungal activity against Candida tropicalis assessed as susceptible isolates after 48 hrs by CLSI method; outline: as §1
[3] = tested on: Meyerozyma guilliermondii; assay: Antifungal activity against Candida guilliermondii assessed as susceptible isolates after 48 hrs by CLSI method; outline: as §1
Pichia kudriavzevii [4] = assay: Antifungal activity against Candida krusei after 48 hrs by CLSI method
Outline: as §1, with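 “reading.” for “reading. Control strains were C. parapsilosis ATCC 22019 and C. krusei ATCC 6258.”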

Clavispora lusitaniae [5] = assay: Antifungal activity against Candida lusitaniae assessed as susceptible isolates after 48 hrs by CLSI method; outline: as §1
Candida parapsilosis [6] = assay: Antifungal activity against Candida parapsilosis assessed as susceptible isolates after 48 hrs by CLSI method; outline: as §1
Candida albicans [7] = assay: Antifungal activity against Candida albicans after 48 hrs by CLSI method
Candida tropicalis [8] = assay: Antifungal activity against Candida tropicalis after 48 hrs by CLSI method; outline: as §1
Pichia kudriavzevii [9] = assay: Antifungal activity against Candida krusei assessed as susceptible isolates after 48 hrs by CLSI method; outline: as §1
Nakaseomyces glabratus [10] = assay: Antifungal activity against Candida glabrata after 48 hrs by CLSI method
Clavispora lusitaniae [11] = assay: Antifungal activity against Candida lusitaniae after 48 hrs by CLSI method
Nakaseomyces glabratus [12] = assay: Antifungal activity against Candida glabrata assessed as susceptible isolates after 48 hrs by CLSI method; outline: as §1
[13] = tested on: Meyerozyma guilliermondii; assay: Antifungal activity against Candida guilliermondii after 48 hrs by CLSI method
Candida parapsilosis [14] = assay: Antifungal activity against Candida parapsilosis after 48 hrs by CLSI method; conditions: Lodderomyces parapsilosis; outline: as §1
[15] = tested on: Meyerozyma guilliermondii; assay: Antifungal activity against Candida guilliermondii assessed as susceptible dose-dependent isolates after 48 hrs by CLSI method; outline: as §1
Candida albicans [16] = assay: Antifungal activity against Candida albicans assessed as susceptible dose-dependent isolates after 48 hrs by CLSI method; outline: as §1
Nakaseomyces glabratus [17] = assay: Antifungal activity against Candida glabrata assessed as susceptible dose-dependent isolates after 48 hrs by CLSI method; outline: as §1
[18] = tested on: Meyerozyma guilliermondii; assay: Antifungal activity against Candida guilliermondii assessed as resistant isolates after 48 hrs by CLSI method; outline: as §1
Pichia kudriavzevii [19] = assay: Antifungal activity against Candida krusei assessed as resistant isolates after 48 hrs by CLSI method; outline: as §1
Candida parapsilosis [20] = assay: Antifungal activity against Candida parapsilosis assessed as resistant isolates after 48 hrs by CLSI method; outline: as §1
Candida tropicalis [21] = assay: Antifungal activity against Candida tropicalis assessed as susceptible dose-dependent isolates after 48 hrs by CLSI method; outline: as §1
Clavispora lusitaniae [22] = assay: Antifungal activity against Candida lusitaniae assessed as susceptible dose-dependent isolates after 48 hrs by CLSI method; outline: as §1
Candida parapsilosis [23] = assay: Antifungal activity against Candida parapsilosis assessed as susceptible dose-dependent isolates after 48 hrs by CLSI method; outline: as §1
Candida albicans [24] = assay: Antifungal activity against Candida albicans assessed as resistant isolates after 48 hrs by CLSI method; outline: as §1
Candida tropicalis [25] = assay: Antifungal activity against Candida tropicalis assessed as resistant isolates after 48 hrs by CLSI method; outline: as §1
Pichia kudriavzevii [26] = assay: Antifungal activity against Candida krusei assessed as susceptible dose-dependent isolates after 48 hrs by CLSI method; outline: as §1
Clavispora lusitaniae [27] = assay: Antifungal activity against Candida lusitaniae assessed as resistant isolates after 48 hrs by CLSI method; outline: as §1
Nakaseomyces glabratus [28] = assay: Antifungal activity against Candida glabrata assessed as resistant isolates after 48 hrs by CLSI method; outline: as §1

| SMILES | Activity (Candida albicans [1]) [%] | Activity (Candida tropicalis [2]) [%] | Activity [3] [%] | MIC50 (Pichia kudriavzevii [4]) [µg/mL] | MIC90 (Pichia kudriavzevii [4]) [µg/mL] | Activity (Clavispora lusitaniae [5]) [%] | Activity (Candida parapsilosis [6]) [%] | MIC (Candida albicans [7]) [µg/mL] | MIC50 (Candida albicans [7]) [µg/mL] | MIC90 (Candida albicans [7]) [µg/mL] | MIC50 (Candida tropicalis [8]) [µg/mL] | MIC90 (Candida tropicalis [8]) [µg/mL] | Activity (Pichia kudriavzevii [9]) [%] | MIC50 (Nakaseomyces glabratus [10]) [µg/mL] | MIC90 (Nakaseomyces glabratus [10]) [µg/mL] | MIC50 (Clavispora lusitaniae [11]) [µg/mL] | MIC90 (Clavispora lusitaniae [11]) [µg/mL] | Activity (Nakaseomyces glabratus [12]) [%] | MIC50 (Candida parapsilosis [14]) [µg/mL] | MIC90 (Candida parapsilosis [14]) [µg/mL] | further results |
| --- | --- | --- | --- | --- | --- | --- | --- | --- | --- | --- | --- | --- | --- | --- | --- | --- | --- | --- | --- | --- | --- |
| C[C@@H]1[C@H](O)[C@@H](C)/C=C/C=C/C=C/C=C/C=C/C=C/C=C/[C@H](O[C@@H]2O[C@H](C)[C@@H](O)[C@H](N)[C@@H]2O)C[C@@H]2O[C@](O)(C[C@@H](O)C[C@@H](O)[C@H](O)CC[C@@H](O)C[C@@H](O)CC(=O)O[C@H]1C)C[C@H](O)[C@H]2C(=O)O [AMPHOTERICIN B] | 100 | 98 | 97 | 2 (≈ 2.16 µM) | 2 (≈ 2.16 µM) | 100 | 98 | 1 (≈ 1.08 µM) | 1 (≈ 1.08 µM) | 1 (≈ 1.08 µM) | 0.5 (≈ 0.541 µM) | 1 (≈ 1.08 µM) | 5 | 2 (≈ 2.16 µM) | 2 (≈ 2.16 µM) | 1 (≈ 1.08 µM) | 1 (≈ 1.08 µM) | 47 | – | – | MIC (Candida tropicalis [8]): 0.5 µg/mL (≈ 0.541 µM) |
| CCCCCOc1ccc(-c2ccc(-c3ccc(C(=O)N[C@H]4C[C@@H](O)[C@@H](O)NC(=O)[C@@H]5[C@@H](O)[C@@H](C)CN5C(=O)[C@H]([C@@H](C)O)NC(=O)[C@H]([C@H](O)[C@@H](O)c5ccc(O)cc5)NC(=O)[C@@H]5C[C@@H](O)CN5C(=O)[C@H]([C@@H](C)O)NC4=O)cc3)cc2)cc1 [ANIDULAFUNGIN] ({pTerphenylCO(4''-OnC5H11)}-[Orn(4R-OH,5R-OH)]T[Hyp][hTyr(3S-OH,4S-OH)]T[Pro(3S-OH,4S-Me)]; lactam 1-C) | – | – | – | 0.12 (≈ 0.105 µM) | 0.25 (≈ 0.219 µM) | – | – | 0.015 (≈ 0.0132 µM) | 0.015 (≈ 0.0132 µM) | 0.015 (≈ 0.0132 µM) | 0.03 (≈ 0.0263 µM) | 0.06 (≈ 0.0526 µM) | – | 0.03 (≈ 0.0263 µM) | 0.03 (≈ 0.0263 µM) | 0.06 (≈ 0.0526 µM) | 0.12 (≈ 0.105 µM) | – | 1 (≈ 0.877 µM) | 2 (≈ 1.75 µM) | MIC50 [13]: 1 µg/mL (≈ 0.877 µM); MIC90 [13]: 2 µg/mL (≈ 1.75 µM) |
| CC[C@H](C)C[C@H](C)CCCCCCCCC(=O)N[C@H]1C[C@@H](O)[C@@H](NCCN)NC(=O)[C@@H]2[C@@H](O)CCN2C(=O)[C@H]([C@H](O)CCN)NC(=O)[C@H]([C@H](O)[C@@H](O)c2ccc(O)cc2)NC(=O)[C@@H]2C[C@@H](O)CN2C(=O)[C@H]([C@@H](C)O)NC1=O [CASPOFUNGIN] | – | – | – | 1 (≈ 0.915 µM) | 1 (≈ 0.915 µM) | – | – | – | 0.25 (≈ 0.229 µM) | 0.25 (≈ 0.229 µM) | 0.25 (≈ 0.229 µM) | 0.5 (≈ 0.457 µM) | – | 0.25 (≈ 0.229 µM) | 0.25 (≈ 0.229 µM) | 2 (≈ 1.83 µM) | 2 (≈ 1.83 µM) | – | 1 (≈ 0.915 µM) | 2 (≈ 1.83 µM) | MIC50 [13]: 2 µg/mL (≈ 1.83 µM); MIC90 [13]: 2 µg/mL (≈ 1.83 µM) |
| OC(Cn1cncn1)(Cn1cncn1)c1ccc(F)cc1F [FLUCONAZOLE] | 100 | 100 | 88 | 32 (≈ 104 µM) | 64 (≈ 209 µM) | 100 | 98 | 0.12 (≈ 0.392 µM) | 0.12 (≈ 0.392 µM) | 0.25 (≈ 0.816 µM) | 1 (≈ 3.27 µM) | 2 (≈ 6.53 µM) | 0 | 16 (≈ 52.2 µM) | 32 (≈ 104 µM) | 0.25 (≈ 0.816 µM) | 0.5 (≈ 1.63 µM) | 22 | 1 (≈ 3.27 µM) | 2 (≈ 6.53 µM) | Activity [15]: 9%; Activity (Candida albicans [16]): 0%; Activity (Nakaseomyces glabratus [17]): 73%; Activity [18]: 3%; Activity (Pichia kudriavzevii [19]): 38%; Activity (Candida parapsilosis [20]): 0%; Activity (Candida tropicalis [21]): 0%; Activity (Clavispora lusitaniae [22]): 0%; Activity (Candida parapsilosis [23]): 2%; Activity (Candida albicans [24]): 0%; Activity (Candida tropicalis [25]): 0%; Activity (Pichia kudriavzevii [26]): 63%; Activity (Clavispora lusitaniae [27]): 0%; Activity (Nakaseomyces glabratus [28]): 6% |
